Bioassay records deposited in PubChem BioAssay by Broad Institute.
C2C12 statin: suppressors of statin myotoxicity in C2C12 myotubes, primary screen, cell-based, single point, plate reader. rescue of ATP level, % at 7.49 µM. C2C12 myotubes + simvastatin, ATP luminescence, 48 h; scaled: DMSO 0, geranylgeraniol control 100. actives 0.78% (n = 330,000). AID 602340, 2012;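 active = mean ATP rescue above about 67%, or every replicate alone reaching that limit, limit read from the data, passing the limit was not always enough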;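 also: myotubes were challenged with 10 µM simvastatin during compound exposure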
SUMO Mot1 rescue: yeast Mot1-301 growth rescue at high temperature, primary screen, SUMOylation pathway inhibitor project, S. cerevisiae, ATP luminescence, 38.5C; S. cerevisiae Mot1-301 growth rescue; percent above DMSO median, 100 means doubled; growth rescue, % at 18.8 µM; actives 1% (n = 320,000);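 active = every valid replicate shows activation above 250% relative to neutral control wells; inactive = the rest, any valid replicate at or below 250%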;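 also: OY570 slx delta 5 strain wells were the positive control but not used for scaling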
Cneo AK release: Cryptococcus neoformans cell lysis inducers, primary screen, AK release luminescence, single concentration. lysis activity, % at 15 µM. C. neoformans lysis, adenylate kinase release luminescence, 4 h; normalised: neutral wells 0, clomiphene wells 100. AID 651654, 2012. actives 0.2% (n = 360,000);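 active = mean lysis activity across replicates of at least 80%, whatever share of replicates individually reach that level; inactive = mean lysis activity below 80%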
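Material – Cryptococcus neoformans yeast cells · Quantity – 5 × 10^6 yeast cells/mL · Buffer or medium – YPD medium · Compound – single dose · Timing – 4 h static compound exposure, 37 °C, read 1 h post-reagent · Signal – adenylate kinase release luminescence · Read-out basis – lysis from increased AK signal · Benchmarks – Clomiphene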
* = called active by the depositor; x = no result shown. Hits are enriched below; roughly 1.5% of the tested compounds scored in any of these assays.

SMILES | C2C12 statin | SUMO Mot1 rescue | Cneo AK release
CCNC(=O)C[C@H]1CC[C@H]2[C@@H](COC[C@H](O)CN2C(=O)C2CC2)O1 | 3.7 | x | 1.6
CSc1nnc(Cc2cc(=O)[nH]c(=O)[nH]2)n1-c1cccc(C)c1 | x | 352.5* | -1.1
C[C@@H]1CN([C@H](C)CO)C(=O)c2cc(NC(=O)Nc3ccccc3)ccc2O[C@H]1CN(C)C(=O)NC1CCCCC1 | -6.5 | x | -1.6
CN(C)c1ccc2c(c1)[C@@H]1C[C@@H](CC(=O)NCc3ccc(-c4ccccc4)cc3)O[C@H](CO)[C@@H]1O2 | -1.6 | x | -1.7
O=C(O)c1ccccc1C(=O)NCc1ccc(F)cc1 | -1.9 | 50.4 | -1.5
CSc1cccc(NC(=S)N(CCN(C)C)C(C)c2ccncc2)c1 (centres undefined) | x | 318.3* | 1.5
Cc1onc(-c2ccc3c(c2)OCO3)c1-c1ccc2[nH]ccc2c1 | -13.7 | 13.8 | 6.6
CC(=O)c1sc(NC(=O)c2cc(-c3ccccc3)nn2-c2ccccc2)nc1C | 18.0 | -3.8 | 81.0*
C[C@H](O)C#Cc1ccc2c(c1)O[C@@H](CN(C)C(=O)C1CC1)[C@H](C)CN([C@@H](C)CO)S2(=O)=O | -33.3 | x | 5.8
C[C@H]1CN([C@@H](C)CO)C(=O)c2cc(NC(=O)Cc3cn(C)c4ccccc34)ccc2O[C@@H]1CN(C)Cc1ccc(-c2ccccc2)cc1 | 45.8 | x | x
C[C@@H]1CN([C@H](C)CO)C(=O)Cc2cc(NC(=O)CCCCCC(=O)Nc3ccccc3N)ccc2O[C@H]1CN(C)Cc1ccc(Oc2ccccc2)cc1 | 104.1* | x | -1.2
Cc1ccc(S(=O)(=O)Nc2ccc3c(c2)C(=O)N(C)[C@H]2CC[C@@H](CC(=O)O)O[C@@H]2CO3)cc1 | 17.5 | x | -0.8
COC(=O)C[C@H]1C[C@@H]2c3cc(NC(=O)CC4CC4)ccc3O[C@@H]2[C@H](CO)O1 | 1.2 | x | -2.0
CO[C@@H]1CN(C)C(=O)c2cc(NC(=O)c3cc(C)on3)ccc2OC[C@H](C)NC[C@@H]1C | -4.6 | x | -0.9
Cc1noc(C)c1S(=O)(=O)Nc1ccc2c(c1)CC(=O)N([C@@H](C)CO)C[C@@H](C)[C@H](CN(C)CC1CCCCC1)O2 | 40.8 | x | 1.5
C[C@H](CO)N1C[C@H](C)[C@H](CN(C)C(=O)Nc2cccc3ccccc23)Oc2ccc(NC(=O)Cc3ccccc3)cc2CC1=O | -3.4 | x | 101.9*
CC(C)n1c(SCC(=O)Nc2nc3c(s2)CCCC3)nc2c1c(=O)n(C)c(=O)n2C | 98.7* | 4.5 | 2.1
COc1ccccc1NC(=O)COC(=O)c1c[nH]c(=O)[nH]c1=O | x | 4.1 | x
COc1ccccc1N1CCN(Cc2nc3ccccc3[nH]2)CC1 | -1.4 | -14.7 | -2.6
O=C(N[C@H]1CC[C@@H](CCNS(=O)(=O)c2ccccc2)O[C@@H]1CO)c1cccnc1 | -0.1 | x | -5.8
COC(=O)c1nc(-n2nc(C)cc2C)ccc1Cl | 9.7 | x | 3.1
CCNc1nc(OC)nc(SCC(N)=O)n1 | 69.1* | 2.1 | 0.5
COCC(=O)Nc1ccc2c(c1)C(=O)N(C)C[C@@H](OC)[C@@H](C)CN(Cc1ccccc1OC)[C@H](C)CO2 | -2.5 | x | -4.3
C[C@@H]1CN([C@H](C)CO)C(=O)c2cc(-c3ccccc3F)cnc2O[C@@H]1CN(C)C(=O)CN(C)C | 18.2 | x | 9.4
O=C(COC(=O)c1ncc(Cl)c(Cl)c1Cl)Nc1ccccc1OC(F)F | -4.5 | 0.1 | 0.5
SMILES | C2C12 statin | SUMO Mot1 rescue | Cneo AK release
Cc1nn(-c2ccccn2)c2c1-c1nc(N)ncc1CC2 | 115.1* | -9.7 | -0.7
COc1cc2c(cc1OC)C(=O)N1[C@H]3c4cc(C)ccc4OC[C@@H]3[C@H](c3ccccc3)[C@]1(C)C(=O)N2 | 16.1 | 174.6 | -2.9
Cc1ccccc1NC(=S)NCc1ccc(F)cc1 | 4.8 | -9.4 | 0.1
COc1cccc(C#Cc2cnc3c(c2)C(=O)N([C@H](C)CO)C[C@@H](C)[C@@H](CN(C)C(=O)C2CCOCC2)O3)c1 | -8.6 | x | 81.3*
O=C(NCCc1ccc(C(F)(F)F)cc1)C1COc2ccccc2O1 (centres undefined) | -3.5 | -3.5 | -2.5
N#Cc1cc2c(nc1SCC(=O)N1CCCCC1)CCCCC2 | 116.8* | -10.8 | -1.6
CS(=O)(=O)N(CC(=O)NCc1ccco1)c1ccc(OCc2ccccc2)cc1 | 123.1* | -1.4 | -0.1
CCC(=O)N(C)C[C@@H]1Oc2cc(C#CCC3CCCC3)ccc2S(=O)(=O)N([C@@H](C)CO)C[C@@H]1C | 4.3 | x | 0.5
CCCCCCCCOc1ccc(C(=O)O)cc1 | -10.9 | 80.3 | 8.7
CN(C)CC(=O)Nc1ccc2c(c1)[C@@H]1C[C@@H](CC(=O)N3CCOCC3)O[C@@H](CO)[C@@H]1O2 | 6.5 | x | -1.3
Cc1cc(=O)oc2c3c(cc(OCC(=O)N4CCC(C(=O)O)CC4)c12)OC(C)(C)CC3 | -6.0 | 15.9 | 0.1
Cc1cccc(CSCc2ccc(C(=O)NCC3CCCO3)o2)c1 (centres undefined) | x | 315.0* | 0.3
O=C(O)c1nn(-c2ccccc2)nc1-c1nn(-c2ccccc2)nc1C(=O)O | 136.0* | -16.3 | -4.3
C[C@@H]1CN([C@@H](C)CO)C(=O)c2cc(-c3ccccc3F)cnc2O[C@H]1CN(C)C(=O)CN(C)C | 3.0 | x | -1.4
COCC(=O)N(C)C[C@H]1Oc2ncc(C#C[C@H](C)O)cc2C(=O)N([C@@H](C)CO)C[C@@H]1C | 6.9 | x | 8.2
O=S(=O)(Cc1ccccc1)N1CCCCN2[C@H](CO)[C@H](c3ccc(-c4ccccc4)cc3)[C@@H]2C1 | x | x | 0.8
C[C@@H]1CN([C@H](C)CO)C(=O)c2cc(/C=C/c3ccccc3)cnc2O[C@H]1CN(C)C(=O)c1cnccn1 | -1.7 | x | -9.7
C[C@@H]1O[C@@H]1P(=O)(O)O | 6.6 | 90.9 | -4.1
O=C(NC1CCCC(C(F)(F)F)C1)c1ccc([N+](=O)[O-])o1 (centres undefined) | 15.2 | 92.1 | 0.0
